Data as given in ChEMBL document CHEMBL1140294 (J Med Chem, 2005).

Columns and labels:
Type in all cases: cell-based
[1] = molecular target: T1, ATP-dependent translocase ABCB1 (Homo sapiens, UniProt P08183); test: Reversal of P-gp-mediated multidrug resistance in doxorubicin-resistant human K562 cells assessed as drug concentration causing half-maximal increase in nuclear pirarubicin concentration; conditions: read-out: Activity
[2] = molecular target: T1, ATP-dependent translocase ABCB1; test: Reversal of P-gp-mediated multidrug resistance in doxorubicin-resistant human K562 cells assessed as increase in nuclear pirarubicin concentration
[3] = molecular target: T1, ATP-dependent translocase ABCB1; test: Reversal of P-gp-mediated multidrug resistance in human K562 cells assessed as drug concentration causing 40% increase in nuclear pirarubicin concentration
Method in brief: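 Doxorubicin-resistant K 562 cells in exponential phase. Pirarubicin uptake monitored by fluorescence at 590 nm (ex 480 nm) in HEPES buffer (pH 7.25) at 37 °C. The reported value, [I]0.5, is the modulator concentration giving a 40% increase in nuclear pirarubicin concentration (α = 0.4).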

T1 sequence (P08183 whole entry): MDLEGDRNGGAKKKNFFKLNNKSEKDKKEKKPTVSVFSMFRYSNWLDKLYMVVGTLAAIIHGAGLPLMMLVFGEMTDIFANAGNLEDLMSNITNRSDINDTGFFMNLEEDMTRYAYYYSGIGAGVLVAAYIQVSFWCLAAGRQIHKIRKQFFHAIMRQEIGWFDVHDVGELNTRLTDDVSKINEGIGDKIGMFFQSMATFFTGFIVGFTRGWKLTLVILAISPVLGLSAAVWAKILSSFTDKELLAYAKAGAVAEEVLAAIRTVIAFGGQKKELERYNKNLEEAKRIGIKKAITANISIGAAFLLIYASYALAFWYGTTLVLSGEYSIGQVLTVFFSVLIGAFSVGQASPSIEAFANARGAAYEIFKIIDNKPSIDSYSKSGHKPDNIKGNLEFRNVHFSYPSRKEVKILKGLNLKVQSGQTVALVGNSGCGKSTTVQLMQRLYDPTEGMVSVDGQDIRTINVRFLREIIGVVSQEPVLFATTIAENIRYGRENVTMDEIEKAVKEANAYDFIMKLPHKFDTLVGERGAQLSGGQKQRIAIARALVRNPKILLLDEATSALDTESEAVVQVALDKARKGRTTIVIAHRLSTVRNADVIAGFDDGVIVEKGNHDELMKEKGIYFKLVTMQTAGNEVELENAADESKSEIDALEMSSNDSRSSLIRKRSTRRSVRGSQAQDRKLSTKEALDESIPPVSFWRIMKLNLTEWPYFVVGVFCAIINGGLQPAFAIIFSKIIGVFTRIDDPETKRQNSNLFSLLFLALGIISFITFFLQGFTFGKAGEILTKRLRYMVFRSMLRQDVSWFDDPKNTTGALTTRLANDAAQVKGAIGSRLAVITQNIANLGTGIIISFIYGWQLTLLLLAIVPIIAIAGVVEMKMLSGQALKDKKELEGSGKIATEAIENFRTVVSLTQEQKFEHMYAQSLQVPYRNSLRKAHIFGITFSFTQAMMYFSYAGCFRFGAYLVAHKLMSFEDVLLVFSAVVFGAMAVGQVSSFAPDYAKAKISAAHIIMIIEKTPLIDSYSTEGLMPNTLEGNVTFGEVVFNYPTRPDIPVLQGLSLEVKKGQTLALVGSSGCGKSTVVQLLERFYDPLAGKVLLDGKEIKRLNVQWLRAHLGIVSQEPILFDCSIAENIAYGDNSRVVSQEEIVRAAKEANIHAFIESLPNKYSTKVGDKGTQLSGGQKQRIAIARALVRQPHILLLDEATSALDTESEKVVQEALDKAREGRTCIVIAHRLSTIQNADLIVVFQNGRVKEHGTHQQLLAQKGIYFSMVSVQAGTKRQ

Row | EC50 [1] | Alpha max [2] | Activity [3] | Structure (SMILES)
1 | 110 nM | 0.83 | – | COc1cc(/C=C/C(=O)OCCCCCN(C)CCCCCOC(=O)C2c3ccccc3-c3ccccc32)cc(OC)c1OC
2 | – | 0.5 | 0.8 µM | CN(CCCOC(=O)c1c2ccccc2cc2ccccc12)CCN(C)CCCOC(=O)c1c2ccccc2cc2ccccc12
3 | 2100 nM | 0.9 | – | COc1ccc(C(C#N)(CCC(=O)OCCCNCCCOC(=O)c2c3ccccc3cc3ccccc23)C(C)C)cc1OC (stereo unspecified)
4 | 500 nM | 1 | – | COc1cc(/C=C/C(=O)OCCCNCCCOC(=O)c2cc(OC)c(OC)c(OC)c2)cc(OC)c1OC
5 | 1000 nM | 0.55 | – | COc1cc(/C=C/C(=O)OCCCCCCCN(C)CCCCCCCOC(=O)c2cc(OC)c(OC)c(OC)c2)cc(OC)c1OC
6 | 1300 nM | 0.78 | – | COc1cc(/C=C/C(=O)OCCCN(C)CCN(C)CCCOC(=O)c2cc(OC)c(OC)c(OC)c2)cc(OC)c1OC
7 | 4200 nM | 0.9 | – | COc1cc(/C=C/C(=O)OCCOCCN(C)CCOCCOC(=O)c2cc(OC)c(OC)c(OC)c2)cc(OC)c1OC
8 | 170 nM | 0.84 | – | COc1cc(/C=C/C(=O)OCCOCCN(C)CCOCCOC(=O)c2c3ccccc3cc3ccccc23)cc(OC)c1OC
9 | 50 nM | 0.7 | – | COc1ccc(C(C#N)(CCCN(C)c2c3ccccc3cc3ccccc23)C(C)C)cc1OC (stereo unspecified)
10 | 800 nM | 0.84 | – | COc1cc(/C=C/C(=O)OCCCCCN(C)CCCCCOC(=O)c2cc(OC)c(OC)c(OC)c2)cc(OC)c1OC
11 | 160 nM | 0.9 | – | COc1cc(/C=C/C(=O)OCCCN2CCN(CCCOC(=O)c3c4ccccc4cc4ccccc34)CC2)cc(OC)c1OC
12 | 150 nM | 0.55 | – | COc1cc(/C=C/C(=O)OCCCCCCCN(C)CCCCCCCOC(=O)c2c3ccccc3cc3ccccc23)cc(OC)c1OC
13 | 180 nM | 0.78 | – | COc1cc(/C=C/C(=O)OCCCN(C)CCCOC(=O)c2c3ccccc3cc3ccccc23)cc(OC)c1OC
14 | 400 nM | 0.74 | – | COc1ccc(C(C#N)(CCC(=O)OCCCN(C)CCN(C)CCCOC(=O)c2c3ccccc3cc3ccccc23)C(C)C)cc1OC (stereo unspecified)
15 | 1000 nM | 0.84 | – | COc1cc(/C=C/C(=O)OCCN(C)CCOC(=O)c2c3ccccc3cc3ccccc23)cc(OC)c1OC
16 | 190 nM | 0.7 | – | COc1cc(/C=C/C(=O)OCCCN(C)CCN(C)CCCOC(=O)c2c3ccccc3cc3ccccc23)cc(OC)c1OC
17 | 620 nM | 0.65 | – | COc1ccc(C(C#N)(CCC(=O)OCCCN2CCN(CCCOC(=O)c3c4ccccc4cc4ccccc34)CC2)C(C)C)cc1OC (stereo unspecified)

Row | EC50 [1] | Alpha max [2] | Activity [3] | Structure (SMILES)
18 | 230 nM | 0.7 | – | COc1cc(/C=C/C(=O)OCCCN2CCN(CCCOC(=O)C3c4ccccc4-c4ccccc43)CC2)cc(OC)c1OC
19 | – | 0.5 | 2.5 µM | O=C(OCCCN1CCN(CCCOC(=O)c2c3ccccc3cc3ccccc23)CC1)c1c2ccccc2cc2ccccc12
20 | 600 nM | 0.9 | – | COc1cc(/C=C/C(=O)OCCCN(C)CCCOC(=O)c2cc(OC)c(OC)c(OC)c2)cc(OC)c1OC
21 | 210 nM | 0.74 | – | COc1cc(/C=C/C(=O)OCCCNCCCOC(=O)c2c3ccccc3cc3ccccc23)cc(OC)c1OC
22 | 3700 nM | 0.86 | – | COc1cc(/C=C/C(=O)OCCN(C)CCOC(=O)c2ccccc2)cc(OC)c1OC
23 | 2000 nM | 0.6 | – | COc1cc(/C=C/C(=O)OCCCCCCN(C)CCCCCCOC(=O)c2cc(OC)c(OC)c(OC)c2)cc(OC)c1OC
24 | 2600 nM | 0.8 | – | COc1cc(/C=C/C(=O)OCCCN(C)CCN(C)CCCOC(=O)/C=C/c2cc(OC)c(OC)c(OC)c2)cc(OC)c1OC
25 | 380 nM | 0.61 | – | COc1cc(/C=C/C(=O)OCCCN2CCN(CCCOC(=O)c3cc(OC)c(OC)c(OC)c3)CC2)cc(OC)c1OC
26 | 7000 nM | 1 | – | COc1cc(/C=C/C(=O)OCCOCCNCCOCCOC(=O)c2cc(OC)c(OC)c(OC)c2)cc(OC)c1OC
27 | 6400 nM | 0.8 | – | COc1cc(/C=C/C(=O)OCCN(C)CCOC(=O)c2ccc(OC)c(OC)c2OC)cc(OC)c1OC
28 | 570 nM | 0.64 | – | COc1cc(/C=C/C(=O)OCCCN(C)CCN(C)CCCOC(=O)C2c3ccccc3-c3ccccc32)cc(OC)c1OC
29 | 800 nM | 0.7 | – | COc1cc(/C=C/C(=O)OCCN(C)CCOC(=O)C2c3ccccc3-c3ccccc32)cc(OC)c1OC
30 | 3100 nM | 0.86 | – | COc1cc(/C=C/C(=O)OCCN(C)CCOC(=O)c2cc(OC)c(OC)c(OC)c2)cc(OC)c1OC
31 | 370 nM | 0.8 | – | COc1cc(/C=C/C(=O)OCCCN2CCN(CCCOC(=O)/C=C/c3cc(OC)c(OC)c(OC)c3)CC2)cc(OC)c1OC
32 | 100 nM | 0.8 | – | COc1cc(/C=C/C(=O)OCCCCCN(C)CCCCCOC(=O)c2c3ccccc3cc3ccccc23)cc(OC)c1OC
33 | 610 nM | 0.68 | – | COc1cc(/C=C/C(=O)OCCCCCCN(C)CCCCCCOC(=O)c2c3ccccc3cc3ccccc23)cc(OC)c1OC
